From ChEMBL document CHEMBL5316332 (J Med Chem, 2023)
Activity calls are given as the source filed them. The rule behind the calls is not given here.

Legend:
[1] = target: T1, Bone morphogenetic protein receptor type-2 (Homo sapiens) (UniProt Q13873); experiment: Binding affinity to recombinant C-terminal 6His-tagged human BMPR2 (188 to 517 residues) expressed in Escherichia coli Rosetta assessed as change in melting temperature at 50 uM by SYPRO Orange dye based thermal shift assay
T1 sequence (whole entry): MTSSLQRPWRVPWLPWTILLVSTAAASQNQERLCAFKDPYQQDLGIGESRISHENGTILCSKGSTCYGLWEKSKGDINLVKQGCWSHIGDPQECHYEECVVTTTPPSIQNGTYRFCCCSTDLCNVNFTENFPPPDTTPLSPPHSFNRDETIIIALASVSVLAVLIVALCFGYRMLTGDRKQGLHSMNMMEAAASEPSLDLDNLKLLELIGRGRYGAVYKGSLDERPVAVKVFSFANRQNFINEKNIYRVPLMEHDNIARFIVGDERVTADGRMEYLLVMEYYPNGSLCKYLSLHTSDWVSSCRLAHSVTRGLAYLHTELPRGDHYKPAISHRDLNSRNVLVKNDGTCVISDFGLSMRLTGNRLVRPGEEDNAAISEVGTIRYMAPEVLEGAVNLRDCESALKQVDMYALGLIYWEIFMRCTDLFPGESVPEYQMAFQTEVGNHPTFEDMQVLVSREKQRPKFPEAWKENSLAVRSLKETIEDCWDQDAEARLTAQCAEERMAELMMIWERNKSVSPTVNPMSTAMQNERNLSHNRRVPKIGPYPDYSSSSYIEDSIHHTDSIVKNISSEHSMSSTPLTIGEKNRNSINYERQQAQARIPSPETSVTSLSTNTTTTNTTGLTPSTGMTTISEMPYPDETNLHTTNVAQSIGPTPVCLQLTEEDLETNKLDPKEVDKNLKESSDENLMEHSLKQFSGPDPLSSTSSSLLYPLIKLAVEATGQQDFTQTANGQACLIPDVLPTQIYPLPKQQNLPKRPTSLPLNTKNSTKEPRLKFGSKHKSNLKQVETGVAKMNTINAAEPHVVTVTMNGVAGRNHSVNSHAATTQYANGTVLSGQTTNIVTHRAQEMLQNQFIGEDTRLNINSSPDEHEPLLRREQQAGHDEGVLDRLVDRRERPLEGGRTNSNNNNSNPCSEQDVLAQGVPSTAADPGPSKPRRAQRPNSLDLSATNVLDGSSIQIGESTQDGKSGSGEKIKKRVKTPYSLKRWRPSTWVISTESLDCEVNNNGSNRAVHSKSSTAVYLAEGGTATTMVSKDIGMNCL
How it was run: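 BMPR2 kinase domain-His (purified by IMAC, anion exchange and size exclusion) at 1 μg per 10 μL reaction in 50 mM Tris–HCl pH 7.5, 150 mM NaCl with SYPRO Orange 5×. Compound at 50 μM. Scanned 20 to 95 °C with fluorescence read every 10 s. Tm from the melt curve; averages of three technical replicates.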

[2] = target: T2, Activin receptor type-1B (Homo sapiens) (UniProt P36896); experiment: Inhibition of ACVR1B (unknown origin) by Z'-LYTE assay
T2 sequence (whole entry): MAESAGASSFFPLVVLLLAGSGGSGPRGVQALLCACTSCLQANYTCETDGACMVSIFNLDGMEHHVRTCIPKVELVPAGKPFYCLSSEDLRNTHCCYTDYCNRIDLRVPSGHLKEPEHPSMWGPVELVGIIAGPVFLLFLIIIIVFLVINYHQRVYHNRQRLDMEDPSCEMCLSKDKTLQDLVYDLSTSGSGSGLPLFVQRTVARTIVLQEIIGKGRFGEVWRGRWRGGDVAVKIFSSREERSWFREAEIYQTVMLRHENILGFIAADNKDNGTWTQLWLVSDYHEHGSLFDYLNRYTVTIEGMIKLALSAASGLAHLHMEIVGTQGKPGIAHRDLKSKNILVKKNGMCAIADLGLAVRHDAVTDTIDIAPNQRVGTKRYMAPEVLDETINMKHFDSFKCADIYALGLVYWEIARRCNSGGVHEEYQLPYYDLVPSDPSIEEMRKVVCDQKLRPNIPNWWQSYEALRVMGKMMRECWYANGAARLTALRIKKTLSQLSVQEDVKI
How it was run: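 Outsourced SelectScreen profiling by Z'-LYTE, a fluorescence coupled-enzyme kinase activity assay based on protease sensitivity of nonphosphorylated versus phosphorylated peptide.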

[3] = target: T3, TGF-beta receptor type-1 (Homo sapiens, UniProt P36897); experiment: (§1) Inhibition of TGFBR1 (unknown origin) by LanthaScreen TR-FRET assay
T3 sequence (P36897 whole entry): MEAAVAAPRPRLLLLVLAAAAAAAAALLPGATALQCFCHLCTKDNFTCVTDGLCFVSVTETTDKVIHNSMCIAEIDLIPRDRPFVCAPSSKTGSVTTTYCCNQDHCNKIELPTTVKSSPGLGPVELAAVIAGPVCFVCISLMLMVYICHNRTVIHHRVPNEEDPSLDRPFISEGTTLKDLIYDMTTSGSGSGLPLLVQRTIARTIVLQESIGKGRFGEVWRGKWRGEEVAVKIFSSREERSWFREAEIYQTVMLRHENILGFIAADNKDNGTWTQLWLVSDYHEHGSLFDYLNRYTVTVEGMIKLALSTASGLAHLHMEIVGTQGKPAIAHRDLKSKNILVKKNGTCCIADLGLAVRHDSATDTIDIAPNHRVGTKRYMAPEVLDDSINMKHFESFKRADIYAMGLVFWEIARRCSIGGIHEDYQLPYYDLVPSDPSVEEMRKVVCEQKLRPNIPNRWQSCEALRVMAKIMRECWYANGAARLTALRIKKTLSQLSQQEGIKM
How it was run: (§2)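 Outsourced SelectScreen profiling using a LanthaScreen TR-FRET binding format, in which a tight-binding tracer is displaced from the kinase.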

[4] = target: Bone morphogenetic protein receptor type-1B (Homo sapiens, UniProt O00238); experiment: Inhibition of BMPR1B (unknown origin) by LanthaScreen TR-FRET assay; how it was run: as §2
Chain of Bone morphogenetic protein receptor type-1B (O00238 whole entry): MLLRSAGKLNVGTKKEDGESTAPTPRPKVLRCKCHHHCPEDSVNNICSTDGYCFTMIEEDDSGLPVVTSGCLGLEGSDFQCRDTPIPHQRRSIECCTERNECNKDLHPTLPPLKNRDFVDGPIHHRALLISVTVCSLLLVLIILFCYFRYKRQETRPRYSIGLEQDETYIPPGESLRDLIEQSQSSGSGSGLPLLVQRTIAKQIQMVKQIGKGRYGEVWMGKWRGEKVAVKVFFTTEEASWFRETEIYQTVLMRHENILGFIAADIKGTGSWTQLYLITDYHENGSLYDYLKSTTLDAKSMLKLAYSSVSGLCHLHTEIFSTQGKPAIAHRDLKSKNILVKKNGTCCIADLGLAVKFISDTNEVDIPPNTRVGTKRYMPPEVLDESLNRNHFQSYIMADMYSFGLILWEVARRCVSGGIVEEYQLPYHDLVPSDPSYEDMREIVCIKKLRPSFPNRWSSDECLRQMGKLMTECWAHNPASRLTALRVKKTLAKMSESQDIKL

[5] = tested on: HEK293T; experiment: Inhibition of BMP signalling pathway in BMP2-stimulated human HEK293T cells assessed as decrease in SMAD1 phosphorylation at 25 uM preincubated for 30 mins followed by BMP2 stimulation and measured after 15 mins by Western blot analysis; type: cell-based; conditions: time 45.0 min
How it was run: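 HEK293T cells, 3 × 10^5 per well, starved overnight in DMEM with 2 mM glycine and 2% heat-inactivated FBS. Pretreated 30 min with inhibitor, then 5 ng/mL BMP2 for 15 min. Lysed in M-PER with protease inhibitors. Western blot for pSMAD1/5, SMAD1, SMAD5 and GAPDH, quantified by densitometry.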

[6] = tested on: HUVEC; experiment: Inhibition of BMP signalling pathway in BMP9-stimulated human HUVEC cells assessed as decrease in SMAD5 phosphorylation at 25 uM preincubated for 30 mins followed by BMP2 stimulation and measured after 15 mins by Western blot analysis; type: cell-based; conditions: time 45.0 min
How it was run: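 HUVECs, about 3 × 10^5 per well, starved overnight in Kaighn's F-12 with 0.5% FBS and 30 μg/mL endothelial cell growth supplement. Pretreated 30 min with inhibitor, then stimulated with 0.5 ng/mL BMP9. Lysed in M-PER with protease and phosphatase inhibitors. Western blot for pSMAD1/5, SMAD1 and SMAD5, quantified by densitometry.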

[7] = target: T4, TGF-beta receptor type-1 (Homo sapiens) (UniProt P36897); experiment: as §1; how it was run: as §2
T4 sequence (whole entry): T3 sequence (P36897 whole entry)

ΔTm [1] [°C]	inhibition [2]	IC50 [3] [µM]	IC50 [4] [µM]	inhibition [7]	inhibition [4]	SMILES	inhibition [5]	inhibition [6]
15.7	inactive	> 1	> 1			CNC(=O)[C@@H]1CC[C@@H](n2c(-c3ccc4cnccc4c3)nc3ccc(C(=O)NCc4cccc(C(N)=O)c4)cc32)C1		
	inactive	> 1	> 1			NC(=O)c1cccc(CNC(=O)c2ccc3nc(-c4ccc5cnccc5c4)n(C4CCCC4)c3c2)c1	Active	Active
	inactive			inactive	inactive	COc1cnc(Nc2cccc(S(N)(=O)=O)c2)nc1N1CCN(c2ccccc2)C(=O)C1	Active	Active
13.9	inactive			inactive	inactive	CNC(=O)CCc1ccc(C(=O)NCc2cccc(N3CCN(c4nc(Nc5cccc(S(N)(=O)=O)c5)ncc4OC)CC3)c2)cc1		
